Data reported in ChEMBL document CHEMBL4020761, “Exploration of pyrrole derivatives to find an effective potassium-competitive acid blocker with moderately long-lasting suppression of gastric acid secretion” (Bioorg Med Chem, 2017).

Key:
[1] = Inhibition of H+/K+-ATPase in porcine stomach gastric mucosal microsomes assessed as reduction in inorganic phosphate production using ATP as substrate preincubated for 30 mins followed by ATP addition in presence of KCl at pH 6.5 by malachite green reagent based colorimetric assay; parameters: species or system Sus scrofa
[2] = Lipophilicity, log D of the compound at pH 7.4 by HPLC analysis; assay type: physicochemical; conditions: buffer
Summary of the method: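 At pH 7.4, log D derived from HPLC retention time relative to standard compounds.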

[3] = Cytotoxicity against human HepG2 cells assessed as cellular ATP level at 100 uM after 1 day by ATPLite assay relative to control; assay type: cell-based; conditions: read-out: Activity
[4] = Plasma concentration in Sprague-Dawley rat at 0.2 mg/kg, iv administered as cassette dose after 10 mins by LC-MS/MS analysis; assay type: ADME, organism-based
Summary of the method: (§1)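 Fasted male Sprague-Dawley rats given compounds iv by cassette dosing at 0.2 mg/kg (as free base). Plasma and stomach sampled at 10 min, 1, 4 and 24 h. Plasma and 20% stomach homogenate in saline deproteinized with acetonitrile containing internal standard, then LC/MS/MS. AUC calculated for plasma and stomach. Values are averages of three rats.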

[5] = Drug uptake in Sprague-Dawley rat stomach at 0.2 mg/kg, iv administered as cassette dose after 10 mins by LC-MS/MS analysis; assay type: ADME, organism-based; conditions: read-out: Drug uptake; summary of the method: as §1
[6] = Plasma concentration in Sprague-Dawley rat at 0.2 mg/kg, iv administered as cassette dose after 1 hr by LC-MS/MS analysis; assay type: ADME, organism-based; summary of the method: as §1
[7] = Drug uptake in Sprague-Dawley rat stomach at 0.2 mg/kg, iv administered as cassette dose after 1 hr by LC-MS/MS analysis; assay type: ADME, organism-based; conditions: read-out: Drug uptake; summary of the method: as §1
[8] = Drug uptake in Sprague-Dawley rat stomach at 0.2 mg/kg, iv administered as cassette dose after 4 hrs by LC-MS/MS analysis; assay type: ADME, organism-based; conditions: read-out: Drug uptake; summary of the method: as §1
[9] = AUC in Sprague-Dawley rat plasma at 0.2 mg/kg, iv administered as cassette dose by LC-MS/MS analysis; assay type: ADME, organism-based; summary of the method: as §1
Stomach = assay: AUC in Sprague-Dawley rat stomach at 0.2 mg/kg, iv administered as cassette dose by LC-MS/MS analysis; assay type: ADME, organism-based; conditions: in vivo; summary of the method: as §1
CYP3A4 = CYP3A4 (Homo sapiens, UniProt P08684); assay: Inhibition of CYP3A4 (unknown origin) expressed in insect cells at 10 uM using testosterone as substrate after 15 mins by HPLC analysis relative to control; assay type: ADME; conditions: recombinant CYP3A4 expressed in insect cells, probe testosterone
Summary of the method: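 Testosterone substrate at 100 μmol/L with 10 nmol/L insect-cell-expressed CYP3A4 and 10 μmol/L test compound, incubated 15 min at 37 °C. 6β-hydroxytestosterone quantified by HPLC with UV detection.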

Rattus norvegicus = assay: Inhibition of histamine-induced acid secretion in Jcl:Sprague-Dawley rat gastric at 1 mg/kg, iv pretreated for 3 mins after pylorus ligation followed by histamine.2HCl treatment measured after 3 hrs by titration method relative to control; assay type: functional
Summary of the method: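 Anesthetized rats dosed iv at 1 mg/kg. Total acid output over 3 h after histamine injection compared with vehicle-treated rats.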

[10] = Drug uptake in Sprague-Dawley rat stomach at 0.2 mg/kg, iv administered as cassette dose after 24 hrs by LC-MS/MS analysis; assay type: ADME, organism-based; conditions: read-out: Drug uptake; summary of the method: as §1
hERG (KCNH2) = hERG (KCNH2) (Homo sapiens, UniProt Q12809); assay: Inhibition of human ERG expressed in HEK cells at 10 uM at -75 mV holding potential by Whole-cell voltage clamp assay relative to control; assay type: cell-based; conditions: HEK cells expressing human ERG
Chain of hERG (KCNH2) (Q12809 whole entry): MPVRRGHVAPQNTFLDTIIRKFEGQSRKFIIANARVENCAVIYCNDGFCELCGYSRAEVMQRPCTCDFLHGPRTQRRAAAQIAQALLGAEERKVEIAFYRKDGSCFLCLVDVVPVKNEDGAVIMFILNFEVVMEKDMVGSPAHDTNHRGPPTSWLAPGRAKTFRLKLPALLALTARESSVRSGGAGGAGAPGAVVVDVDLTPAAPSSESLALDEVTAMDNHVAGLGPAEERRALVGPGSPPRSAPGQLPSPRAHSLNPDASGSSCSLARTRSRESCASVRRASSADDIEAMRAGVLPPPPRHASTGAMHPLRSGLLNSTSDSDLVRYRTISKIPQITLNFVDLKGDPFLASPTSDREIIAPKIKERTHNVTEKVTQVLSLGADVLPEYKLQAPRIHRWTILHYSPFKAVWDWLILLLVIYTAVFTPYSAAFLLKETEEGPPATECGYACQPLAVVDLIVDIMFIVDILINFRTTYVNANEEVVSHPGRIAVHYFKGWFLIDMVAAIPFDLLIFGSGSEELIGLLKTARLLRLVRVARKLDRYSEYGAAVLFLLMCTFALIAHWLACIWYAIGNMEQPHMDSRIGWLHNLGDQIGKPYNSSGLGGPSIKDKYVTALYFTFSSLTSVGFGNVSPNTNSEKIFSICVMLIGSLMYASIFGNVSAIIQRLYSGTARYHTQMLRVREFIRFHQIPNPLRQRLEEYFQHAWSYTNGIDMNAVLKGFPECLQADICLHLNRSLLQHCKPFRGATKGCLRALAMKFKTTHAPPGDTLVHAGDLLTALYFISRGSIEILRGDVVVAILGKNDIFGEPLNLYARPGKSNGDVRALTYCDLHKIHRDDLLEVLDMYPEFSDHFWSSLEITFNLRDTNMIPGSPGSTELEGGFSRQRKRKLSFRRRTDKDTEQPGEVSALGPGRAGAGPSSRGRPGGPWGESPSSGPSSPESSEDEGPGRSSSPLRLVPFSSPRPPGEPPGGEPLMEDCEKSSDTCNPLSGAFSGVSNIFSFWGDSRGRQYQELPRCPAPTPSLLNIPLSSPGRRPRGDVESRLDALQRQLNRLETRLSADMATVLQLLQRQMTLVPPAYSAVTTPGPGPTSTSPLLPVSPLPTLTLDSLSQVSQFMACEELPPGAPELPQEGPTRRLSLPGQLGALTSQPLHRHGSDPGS

Chain of CYP3A4 (P08684 whole entry): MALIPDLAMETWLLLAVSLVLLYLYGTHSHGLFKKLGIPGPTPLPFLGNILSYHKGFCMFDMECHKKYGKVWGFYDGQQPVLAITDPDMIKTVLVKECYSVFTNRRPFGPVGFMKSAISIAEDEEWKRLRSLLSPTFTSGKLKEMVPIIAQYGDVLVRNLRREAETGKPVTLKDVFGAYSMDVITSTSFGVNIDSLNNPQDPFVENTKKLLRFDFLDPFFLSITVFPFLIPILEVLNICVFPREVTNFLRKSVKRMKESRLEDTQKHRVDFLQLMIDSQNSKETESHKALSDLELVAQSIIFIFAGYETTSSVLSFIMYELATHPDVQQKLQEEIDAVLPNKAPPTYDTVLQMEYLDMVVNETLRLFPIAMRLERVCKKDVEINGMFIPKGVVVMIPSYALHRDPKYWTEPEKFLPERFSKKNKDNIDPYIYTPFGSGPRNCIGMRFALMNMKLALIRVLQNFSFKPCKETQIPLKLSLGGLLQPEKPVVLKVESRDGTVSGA

SMILES | IC50 [1] [nM] | logD [2] | viability at 24 h, 100 µM [3] [%] | concentration at 10 min [4] [ng/mL] | concentration at 10 min [5] [ng/g] | concentration at 1 h [6] [ng/mL] | concentration at 1 h [7] [ng/g] | concentration at 4 h [8] [ng/g] | AUC [9] [ng·h/mL] | AUC (Stomach) [ng·h/g] | inhibition at 0.25 h, 10 µM (CYP3A4) [%] | inhibition in vivo at 1 mg/kg (Rattus norvegicus) [%] | concentration at 24 h [10] [ng/g] | inhibition at 10 µM (hERG (KCNH2)) [%]
CNCc1cn(S(=O)(=O)c2cccnc2Cl)c(-c2cccnc2F)c1F | 390 | 0.75 | 86.9 | 28 | 539 | 10.1 | 722 | 427 | 33 | 6568 | 53.1 | – | – | –
CNCc1cn(S(=O)(=O)c2cncc(C)c2)c(-c2cccnc2F)c1F | 140 | 0.61 | 86.9 | – | – | – | – | – | – | – | 49.7 | 87 | – | –
CNCc1cc(-c2cccnc2F)n(S(=O)(=O)c2ccsc2)c1 | 32 | – | – | 23.5 | 407 | 8.9 | 614 | 640 | 29 | 9152 | 1.4 | 98 | 41.7 | –
CNCc1cc(-c2cccnc2F)n(S(=O)(=O)c2ccccn2)c1 | 120 | – | – | – | – | – | – | – | – | – | -9.7 | 81 | – | –
CNCc1cc(-c2cccnc2F)n(S(=O)(=O)c2cccs2)c1 | 32 | – | – | 20.8 | 522 | 8.8 | 592 | 210 | 27 | 3815 | – | 96 | – | –
CNCc1cn(S(=O)(=O)c2cccc(C)n2)c(-c2cccnc2F)c1F | 210 | 0.71 | 83.8 | 41.7 | 1080 | 10.3 | 999 | 527 | 41 | 8550 | 22.9 | 91 | 3.3 | 13.9
CNCc1cc(-c2cccnc2F)n(S(=O)(=O)c2cccnc2)c1 | 210 | – | – | 37.1 | 420 | 8.4 | 532 | 541 | 35 | 7646 | 4.2 | 96 | 19.6 | –
CNCc1cn(S(=O)(=O)c2cccnc2)c(-c2cccnc2F)c1F | 49 | – | – | 51.5 | 602 | 15 | 752 | 629 | 54 | 10277 | 14.4 | 98 | 130 | –
CNCc1cn(S(=O)(=O)c2ccoc2)c(-c2cccnc2F)c1F | 60 | 0.45 | 100 | 37.4 | 635 | 11.5 | 688 | 194 | 41 | 3865 | 12.8 | 95 | – | 44.5
CNCc1cn(S(=O)(=O)c2ncccc2C)c(-c2cccnc2F)c1F | 510 | 0.32 | 79.1 | – | – | – | – | – | – | – | 29 | 54 | – | –
CNCc1cn(S(=O)(=O)c2ccco2)c(-c2cccnc2F)c1F | 79 | 0.2 | 90.8 | 26.5 | 592 | 6.5 | 706 | 254 | 26 | 4566 | 5.6 | 75 | – | 28.7
CNCc1cn(S(=O)(=O)c2ccc(OC)cn2)c(-c2cccnc2F)c1F | 280 | 0.64 | 80 | 54.2 | 624 | 13.1 | 806 | 426 | 52 | 6761 | 7.7 | 95 | – | 17.6
CNCc1cn(S(=O)(=O)c2cccc(F)n2)c(-c2cccnc2F)c1F | 240 | 0.7 | 74 | – | – | – | – | – | – | – | 46 | – | – | –
CNCc1cn(S(=O)(=O)c2cnccc2C)c(-c2cccnc2F)c1F | 120 | 0.43 | 90.9 | 50.1 | 360 | 8.4 | 618 | 251 | 41 | 4248 | 40 | 98 | – | 28.2
CNCc1cn(S(=O)(=O)c2cncc(Cl)c2)c(-c2cccnc2F)c1F | 160 | 1.44 | 66.9 | – | – | – | – | – | – | – | 45.9 | – | – | –
CNCc1cn(S(=O)(=O)c2ccc(F)cn2)c(-c2cccnc2F)c1F | 100 | 0.42 | 86.5 | 25 | 369 | 5 | 526 | 347 | 22 | 5179 | 21.7 | 87 | – | –
